Among the data in ChEMBL document CHEMBL1157184, “Hymenoic acid, a novel specific inhibitor of human DNA polymerase lambda from a fungus of Hymenochaetaceae sp” (Bioorg Med Chem, 2008) are Activity values, retold here.

For the test, the target named is T1, DNA polymerase alpha catalytic subunit (Drosophila melanogaster) (UniProt P26019).
T1 sequence (whole entry): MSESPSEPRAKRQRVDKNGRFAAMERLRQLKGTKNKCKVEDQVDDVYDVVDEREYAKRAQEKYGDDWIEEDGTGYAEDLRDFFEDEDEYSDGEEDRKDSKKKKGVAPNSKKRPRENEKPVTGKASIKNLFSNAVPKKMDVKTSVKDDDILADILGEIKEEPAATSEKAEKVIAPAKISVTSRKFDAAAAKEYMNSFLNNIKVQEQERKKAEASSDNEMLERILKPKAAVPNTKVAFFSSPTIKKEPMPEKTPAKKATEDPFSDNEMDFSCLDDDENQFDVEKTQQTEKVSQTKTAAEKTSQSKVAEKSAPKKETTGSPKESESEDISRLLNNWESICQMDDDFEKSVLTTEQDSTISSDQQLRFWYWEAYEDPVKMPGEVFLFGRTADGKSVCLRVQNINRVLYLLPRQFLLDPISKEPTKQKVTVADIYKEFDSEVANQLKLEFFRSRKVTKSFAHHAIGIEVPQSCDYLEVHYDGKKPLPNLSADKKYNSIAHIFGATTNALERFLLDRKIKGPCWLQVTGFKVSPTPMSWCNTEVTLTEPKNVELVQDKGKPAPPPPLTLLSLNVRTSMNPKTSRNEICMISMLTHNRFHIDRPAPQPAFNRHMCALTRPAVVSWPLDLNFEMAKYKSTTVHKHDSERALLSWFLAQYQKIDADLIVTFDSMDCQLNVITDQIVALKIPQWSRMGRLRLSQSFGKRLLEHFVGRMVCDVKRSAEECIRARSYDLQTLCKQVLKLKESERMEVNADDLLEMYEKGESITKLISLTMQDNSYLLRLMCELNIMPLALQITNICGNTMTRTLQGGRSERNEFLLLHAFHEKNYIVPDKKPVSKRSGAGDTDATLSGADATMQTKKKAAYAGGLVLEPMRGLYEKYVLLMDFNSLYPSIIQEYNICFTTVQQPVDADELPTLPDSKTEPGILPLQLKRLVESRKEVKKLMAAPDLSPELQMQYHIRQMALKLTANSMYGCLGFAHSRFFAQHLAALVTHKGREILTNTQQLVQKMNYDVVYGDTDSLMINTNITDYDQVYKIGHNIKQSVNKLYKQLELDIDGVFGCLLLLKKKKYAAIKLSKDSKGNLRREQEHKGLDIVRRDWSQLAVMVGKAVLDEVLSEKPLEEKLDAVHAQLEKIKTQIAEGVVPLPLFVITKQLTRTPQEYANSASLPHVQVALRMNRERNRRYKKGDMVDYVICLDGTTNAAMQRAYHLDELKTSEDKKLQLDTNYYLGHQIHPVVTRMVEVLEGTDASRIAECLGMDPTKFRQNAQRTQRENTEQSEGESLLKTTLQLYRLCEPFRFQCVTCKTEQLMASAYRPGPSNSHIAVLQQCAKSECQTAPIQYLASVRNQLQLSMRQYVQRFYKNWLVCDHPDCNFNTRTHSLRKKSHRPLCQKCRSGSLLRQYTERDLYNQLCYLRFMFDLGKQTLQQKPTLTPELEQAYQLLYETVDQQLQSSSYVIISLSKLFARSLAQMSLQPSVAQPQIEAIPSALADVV
Kind of test: Inhibition of fruit fly DNA polymerase alpha at 200 uM. The method in brief:
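Compound dissolved in DMSO and sonicated 30 s, then held with each polymerase (final 0.05 U) in 50 mM Tris-HCl pH 7.5, 1 mM DTT, 50% glycerol, 0.1 mM EDTA at 0 °C for 10 min. Reaction with poly(dA)/oligo(dT)12-18 and dTTP ran 60 min at 37 °C (Taq at 74 °C). Activity relative to no-compound control; means ± SEM, four independent experiments.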

Active and inactive are the calls of the source. The calls are words filed in the database; no cut-off is given here.

Regarding `C/C(=C\CC[C@H](C)C(=O)O)[C@H]1CC[C@H](C(=O)O)CC1`, the outcome was inactive.
